Assay results collected from several papers.
Each line is one published result; the experiments were not run side by side.
EGFR: Epidermal growth factor receptor (EGFR, Homo sapiens, UniProt P00533)

Compound | target | assay | endpoint | result
C=CC(=O)Nc1cc(Nc2nccc(-c3cn(C4CC4)c4ccccc34)n2)c(OC)cc1N(C)CCN(C)C | Epidermal growth factor receptor (EGFR, Homo sapiens, UniProt P00533, G719S) | enzyme activity, inhibitor, TR-FRET | IC50 | 82.8 nM
C=C(Cl)C(=O)Nc1cc(Nc2nc(Nc3cnn(C)c3)c3sccc3n2)c(OC)cc1N(C)CCN(C)C | Epidermal growth factor receptor (EGFR, Homo sapiens, UniProt P00533, C797S/L858R/T790M) | enzyme activity, inhibitor, ELISA | IC50 | > 1000 nM
COc1cc2ncc(-c3ccccc3)nc2cc1OC | EGFR | binding | Kd | > 10000 nM
O=C(N/N=C/c1cccn1CCCN1CCCCC1)Nc1cc2c(Nc3ccc(F)c(Cl)c3)ncnc2cc1O[C@H]1CCOC1 | EGFR | enzyme activity, inhibitor | IC50 | 0.8 nM
CC#CC(=O)N1CC[C@@H](n2cc(-c3ccc(Oc4c(F)cccc4F)cc3)c3c(N)n[nH]c(=O)c32)C1 | EGFR | binding, competition with immobilised ligand | Kd | 270 nM
CCN(CC)C/C=N/NC(=O)Nc1cc2c(Nc3ccc(F)c(Cl)c3)ncnc2cc1O[C@H]1CCOC1 | EGFR | enzyme activity, inhibitor | IC50 | 0.4 nM
C=C(Cl)C(=O)Nc1cc(Nc2nc(N3CCc4sccc4C3)c3sccc3n2)c(OC)cc1N(C)CCN(C)C | EGFR | enzyme activity, inhibitor, ELISA | IC50 | 996 nM
COc1cc2ncnc(Nc3ccc(O)cc3)c2cc1OC | EGFR | binding | Kd | 26 nM
